Laboratory results from ChEMBL document CHEMBL1817551, “Design of small molecule inhibitors of acetyl-CoA carboxylase 1 and 2 showing reduction of hepatic malonyl-CoA levels in vivo in obese Zucker rats” (Bioorg Med Chem, 2011).
Values after ≈ are worked out from the molar mass of the structure shown. One block for each molecule: values may come before it.

Assays:
[1] = Lipophilicity, log D of the compound; type: physicochemical; conditions: octanol/water
[2] = Solubility of the compound after 16 hrs by LC-UV/MS analysis; type: physicochemical
[3] = Volume of distribution in C57BL/6 mouse at 5 umol/kg, iv and 10 umol/kg, po; type: ADME, organism-based; conditions: in vivo
[4] = target: Acetyl-CoA carboxylase 1 (Rattus norvegicus, UniProt P11497); experiment: Inhibition of rat ACC1 assessed as inorganic phosphate generation preincubated for 5 mins measured after 1.5 hrs using Malachite green reagent method
[5] = Clearance in Sprague-Dawley rat at 3 to 5 umol/kg, iv; type: ADME, organism-based; conditions: in vivo
[6] = Clearance in C57BL/6 mouse at 5 umol/kg, iv and 10 umol/kg, po; type: ADME, organism-based; conditions: in vivo
[7] = tested on: Rattus norvegicus; experiment: Antiobesity activity in obese Zucker rat assessed as reduction in hepatic malonyl-coA level, iv administered 2 hrs; type: functional; parameters: scale not given: the % may be the effect or the level left
Outline: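 Obese Zucker rats were anaesthetized with Inactin (180 mg/kg ip), tracheotomized and fitted with carotid and jugular catheters. After 1.5 h post-surgery stabilization at 37.5 °C, compound or vehicle was infused iv; lean vehicle controls were included. Hepatic malonyl-CoA was measured by ion-pair HPLC–negative ESI MS/MS against a ¹³C₃ internal standard and related to plasma free exposure (fu×Cp/rat ACC2 IC50).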

[8] = Half life in C57BL/6 mouse at 10 umol/kg, po; type: ADME, organism-based; conditions: in vivo
[9] = target: Acetyl-Coenzyme A carboxylase 2 (Rattus norvegicus, UniProt Q1HEC0); experiment: Inhibition of ACC2 […] preincubated for 15 mins measured after 1.5 hrs using Malachite green reagent method
[10] = target: Acetyl-CoA carboxylase 1 (Homo sapiens, UniProt Q13085); experiment: Inhibition of human recombinant his-tagged ACC1 expressed in baculovirus/Sf9 cell assessed as inorganic phosphate formation […] measured after 1.5 hrs by Malachite green reagent method
[11] = Oral bioavailability in C57BL/6 mouse at 10 umol/kg; type: ADME, organism-based; conditions: in vivo
[12] = Intrinsic clearance in human liver microsome at 1 uM after 30 mins by LC-UV/MS analysis; type: ADME; conditions: liver microsomes
[13] = Fraction unbound in human plasma at 10 uM after 18 hrs by equilibrium dialysis method; type: ADME, cell-free
[14] = target: Acetyl-CoA carboxylase 2 (Homo sapiens, UniProt O00763); experiment: Inhibition of human recombinant his-tagged ACC2 expressed in baculovirus/Sf9 cell assessed as inorganic phosphate formation […] measured after 1.5 hrs by Malachite green reagent method
[15] = target: CYP3A4 (Homo sapiens, UniProt P08684); experiment: Inhibition of CYP3A4 at 13 uM; type: ADME
[16] = target: T1, CYP1A2 (Homo sapiens, UniProt P05177); experiment: Inhibition of CYP1A2 at 13 uM; type: ADME
T1 sequence (P05177 whole entry): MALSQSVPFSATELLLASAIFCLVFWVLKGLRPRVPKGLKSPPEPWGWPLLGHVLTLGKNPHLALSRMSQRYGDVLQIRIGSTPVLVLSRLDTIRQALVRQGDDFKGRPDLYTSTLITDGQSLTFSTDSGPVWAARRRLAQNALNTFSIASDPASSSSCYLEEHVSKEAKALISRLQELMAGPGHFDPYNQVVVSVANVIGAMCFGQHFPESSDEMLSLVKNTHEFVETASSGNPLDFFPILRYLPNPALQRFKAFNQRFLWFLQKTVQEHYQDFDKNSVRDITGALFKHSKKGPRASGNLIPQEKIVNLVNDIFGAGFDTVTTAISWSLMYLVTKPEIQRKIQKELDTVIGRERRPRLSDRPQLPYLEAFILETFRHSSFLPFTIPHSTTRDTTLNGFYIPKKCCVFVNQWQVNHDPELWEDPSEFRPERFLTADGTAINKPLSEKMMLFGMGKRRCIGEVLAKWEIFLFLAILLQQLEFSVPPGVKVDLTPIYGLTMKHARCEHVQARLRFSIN

[17] = target: CYP2D6 (Homo sapiens, UniProt P10635); experiment: Inhibition of CYP2D6 at 13 uM; type: ADME
[18] = target: CYP2C19 (Homo sapiens, UniProt P33261); experiment: Inhibition of CYP2C19 at 13 uM; type: ADME
[19] = target: CYP2C9 (Homo sapiens, UniProt P11712); experiment: Inhibition of CYP2C9 at 13 uM; type: ADME
[20] = Oral bioavailability in C57BL/6 mouse at 33 umol/kg; type: ADME, organism-based; conditions: in vivo
[21] = Half life in C57BL/6 mouse at 33 umol/kg, po; type: ADME, organism-based; conditions: in vivo
[22] = Clearance in C57BL/6 mouse at 33 umol/kg, iv and po; type: ADME, organism-based; conditions: in vivo
[23] = Volume of distribution in C57BL/6 mouse at 33 umol/kg, iv and po; type: ADME, organism-based; conditions: in vivo
[24] = Apparent permeability from apical to basolateral side of human Caco2 cells at pH 7.4 by LCMS; type: ADME, cell-based; conditions: Caco-2, pH 7.4
[25] = tested on: Rattus norvegicus; experiment: Ratio of […] to fraction unbound in Sprague-Dawley rat at 3 to 5 umol/kg, iv; type: ADME, organism-based; conditions: in vivo
[26] = Fraction unbound in rat plasma at 10 uM after 18 hrs by equilibrium dialysis method; type: ADME, cell-free

Chain of Acetyl-CoA carboxylase 2 (O00763 whole entry): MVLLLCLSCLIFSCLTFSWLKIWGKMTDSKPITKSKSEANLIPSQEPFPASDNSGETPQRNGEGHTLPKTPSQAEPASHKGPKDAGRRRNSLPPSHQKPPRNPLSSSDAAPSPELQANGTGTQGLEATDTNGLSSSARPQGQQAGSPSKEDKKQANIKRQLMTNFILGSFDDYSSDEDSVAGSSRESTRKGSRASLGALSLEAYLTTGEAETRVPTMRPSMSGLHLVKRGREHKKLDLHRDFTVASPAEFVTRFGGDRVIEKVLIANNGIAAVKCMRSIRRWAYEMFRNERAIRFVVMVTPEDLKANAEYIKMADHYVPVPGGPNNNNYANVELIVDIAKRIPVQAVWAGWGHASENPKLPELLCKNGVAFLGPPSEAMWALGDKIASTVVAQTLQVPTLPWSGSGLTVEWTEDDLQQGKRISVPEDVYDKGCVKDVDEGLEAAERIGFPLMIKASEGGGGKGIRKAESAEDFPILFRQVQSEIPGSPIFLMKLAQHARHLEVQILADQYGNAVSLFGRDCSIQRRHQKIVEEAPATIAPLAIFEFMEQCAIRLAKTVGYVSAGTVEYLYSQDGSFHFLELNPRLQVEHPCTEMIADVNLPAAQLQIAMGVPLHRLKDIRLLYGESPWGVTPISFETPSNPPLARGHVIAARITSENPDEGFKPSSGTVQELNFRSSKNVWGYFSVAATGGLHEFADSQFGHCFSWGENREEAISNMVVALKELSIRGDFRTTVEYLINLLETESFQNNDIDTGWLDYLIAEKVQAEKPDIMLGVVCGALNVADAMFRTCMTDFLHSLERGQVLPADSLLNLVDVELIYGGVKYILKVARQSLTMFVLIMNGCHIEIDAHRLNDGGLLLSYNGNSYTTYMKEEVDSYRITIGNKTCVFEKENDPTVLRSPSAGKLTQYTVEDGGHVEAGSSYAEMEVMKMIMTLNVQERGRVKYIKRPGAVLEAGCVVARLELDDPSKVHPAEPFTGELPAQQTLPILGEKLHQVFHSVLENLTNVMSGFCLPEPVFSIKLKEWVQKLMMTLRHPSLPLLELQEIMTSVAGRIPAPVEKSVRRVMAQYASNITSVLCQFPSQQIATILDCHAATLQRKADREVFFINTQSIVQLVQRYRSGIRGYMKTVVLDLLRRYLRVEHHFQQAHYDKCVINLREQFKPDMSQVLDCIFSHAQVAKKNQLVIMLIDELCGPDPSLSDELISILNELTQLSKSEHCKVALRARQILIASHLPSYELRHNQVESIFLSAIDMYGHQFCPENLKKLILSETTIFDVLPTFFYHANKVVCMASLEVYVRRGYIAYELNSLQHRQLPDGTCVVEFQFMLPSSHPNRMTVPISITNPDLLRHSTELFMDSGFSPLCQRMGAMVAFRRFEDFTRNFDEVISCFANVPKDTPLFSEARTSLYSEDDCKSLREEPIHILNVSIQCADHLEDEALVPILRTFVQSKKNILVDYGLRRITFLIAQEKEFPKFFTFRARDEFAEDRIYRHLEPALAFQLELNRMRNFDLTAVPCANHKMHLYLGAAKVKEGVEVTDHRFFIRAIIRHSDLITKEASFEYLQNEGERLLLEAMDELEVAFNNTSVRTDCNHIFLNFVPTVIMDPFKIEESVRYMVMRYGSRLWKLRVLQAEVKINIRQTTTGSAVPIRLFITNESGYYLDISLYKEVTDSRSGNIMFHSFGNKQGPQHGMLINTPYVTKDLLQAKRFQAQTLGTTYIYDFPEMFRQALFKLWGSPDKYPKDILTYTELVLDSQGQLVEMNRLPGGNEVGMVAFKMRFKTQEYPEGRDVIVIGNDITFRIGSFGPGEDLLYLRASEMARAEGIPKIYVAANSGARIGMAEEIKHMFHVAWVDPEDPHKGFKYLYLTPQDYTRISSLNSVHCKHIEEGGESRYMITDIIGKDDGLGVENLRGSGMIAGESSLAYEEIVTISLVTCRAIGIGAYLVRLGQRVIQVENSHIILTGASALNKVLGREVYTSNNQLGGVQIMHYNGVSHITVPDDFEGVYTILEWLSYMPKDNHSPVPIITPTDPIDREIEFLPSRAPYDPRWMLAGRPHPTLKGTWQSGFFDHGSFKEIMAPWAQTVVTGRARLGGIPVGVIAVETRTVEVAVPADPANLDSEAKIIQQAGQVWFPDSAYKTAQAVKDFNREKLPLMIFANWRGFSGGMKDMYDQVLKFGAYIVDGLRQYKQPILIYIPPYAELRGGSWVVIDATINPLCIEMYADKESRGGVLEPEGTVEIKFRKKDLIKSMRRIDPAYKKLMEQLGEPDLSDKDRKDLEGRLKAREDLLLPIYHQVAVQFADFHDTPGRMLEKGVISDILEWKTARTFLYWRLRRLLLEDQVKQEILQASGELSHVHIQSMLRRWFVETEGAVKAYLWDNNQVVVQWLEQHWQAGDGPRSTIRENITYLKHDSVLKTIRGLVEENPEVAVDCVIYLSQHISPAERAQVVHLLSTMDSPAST
Chain of CYP2D6 (P10635 whole entry): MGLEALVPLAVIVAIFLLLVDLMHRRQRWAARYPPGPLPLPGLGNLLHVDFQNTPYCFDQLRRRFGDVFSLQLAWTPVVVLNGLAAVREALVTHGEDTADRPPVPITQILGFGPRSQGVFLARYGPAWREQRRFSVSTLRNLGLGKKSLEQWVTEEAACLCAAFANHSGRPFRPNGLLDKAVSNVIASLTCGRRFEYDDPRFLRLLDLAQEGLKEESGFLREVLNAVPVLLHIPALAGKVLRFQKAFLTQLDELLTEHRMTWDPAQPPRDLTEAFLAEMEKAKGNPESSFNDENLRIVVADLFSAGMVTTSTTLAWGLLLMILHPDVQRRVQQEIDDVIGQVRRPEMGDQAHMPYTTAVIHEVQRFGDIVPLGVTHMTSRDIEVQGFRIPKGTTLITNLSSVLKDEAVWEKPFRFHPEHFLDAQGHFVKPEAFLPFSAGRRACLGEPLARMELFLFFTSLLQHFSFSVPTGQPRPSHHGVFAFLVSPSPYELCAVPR
Chain of CYP2C19 (P33261 whole entry): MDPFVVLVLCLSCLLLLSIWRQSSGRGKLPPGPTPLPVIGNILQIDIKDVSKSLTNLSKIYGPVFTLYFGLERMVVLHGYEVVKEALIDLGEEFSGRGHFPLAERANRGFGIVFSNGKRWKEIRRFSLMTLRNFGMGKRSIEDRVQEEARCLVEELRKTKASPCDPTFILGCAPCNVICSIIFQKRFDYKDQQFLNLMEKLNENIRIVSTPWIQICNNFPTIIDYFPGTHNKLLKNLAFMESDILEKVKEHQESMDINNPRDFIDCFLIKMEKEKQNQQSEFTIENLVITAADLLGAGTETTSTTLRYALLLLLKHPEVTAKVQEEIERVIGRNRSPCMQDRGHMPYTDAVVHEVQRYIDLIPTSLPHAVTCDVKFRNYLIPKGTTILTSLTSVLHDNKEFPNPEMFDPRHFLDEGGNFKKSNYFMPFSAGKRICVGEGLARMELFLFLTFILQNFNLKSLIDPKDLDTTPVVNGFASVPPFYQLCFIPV
Chain of CYP3A4 (P08684 whole entry): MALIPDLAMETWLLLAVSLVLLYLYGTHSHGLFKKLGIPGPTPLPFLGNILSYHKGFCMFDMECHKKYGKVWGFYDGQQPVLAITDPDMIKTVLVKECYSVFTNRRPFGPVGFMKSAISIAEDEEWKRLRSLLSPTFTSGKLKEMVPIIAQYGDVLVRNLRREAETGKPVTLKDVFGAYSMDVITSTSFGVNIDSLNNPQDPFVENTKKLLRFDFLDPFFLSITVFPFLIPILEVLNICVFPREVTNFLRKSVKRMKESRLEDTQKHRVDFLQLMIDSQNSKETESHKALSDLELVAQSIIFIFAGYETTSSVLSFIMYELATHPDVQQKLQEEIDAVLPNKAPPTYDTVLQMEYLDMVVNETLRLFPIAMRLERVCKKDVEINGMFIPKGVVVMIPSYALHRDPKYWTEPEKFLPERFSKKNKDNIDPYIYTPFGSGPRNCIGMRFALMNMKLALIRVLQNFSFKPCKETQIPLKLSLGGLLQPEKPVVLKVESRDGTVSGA
Chain of CYP2C9 (P11712 whole entry): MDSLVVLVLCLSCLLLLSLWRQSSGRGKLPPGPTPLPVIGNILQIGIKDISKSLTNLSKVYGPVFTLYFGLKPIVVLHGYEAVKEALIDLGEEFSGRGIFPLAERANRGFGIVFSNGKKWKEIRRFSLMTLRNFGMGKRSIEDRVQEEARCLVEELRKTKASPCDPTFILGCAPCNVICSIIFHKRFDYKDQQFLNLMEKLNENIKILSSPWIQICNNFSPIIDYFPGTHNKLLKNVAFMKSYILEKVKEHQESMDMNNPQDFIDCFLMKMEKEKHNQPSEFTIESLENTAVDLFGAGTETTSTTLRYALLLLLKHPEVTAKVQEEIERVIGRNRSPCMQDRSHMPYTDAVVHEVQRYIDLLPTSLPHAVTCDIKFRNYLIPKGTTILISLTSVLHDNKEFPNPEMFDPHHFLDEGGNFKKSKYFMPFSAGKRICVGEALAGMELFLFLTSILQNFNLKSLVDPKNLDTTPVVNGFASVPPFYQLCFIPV

logD [1]: 2.3
SMILES: CN(C)CCC1CCN(c2cc(C(=O)NC[C@H]3CC[C@H](CNC(=O)OC4CCOCC4)CC3)c3ccccc3n2)CC1

solubility at 16 h [2]: 80 µM (≈ 46.4 µg/mL)
Vd [3]: 3.6 L/kg
IC50 [4]: 250 nM
clearance [5]: 70 mL/min/kg
clearance [6]: 33 mL/min/kg
half-life [8]: 4.3 h
IC50 [9]: 150 nM
IC50 [10]: 1000 nM
bioavailability [11]: 135%
microsomal CLint at 1 µM [12]: 16 µL/min/mg
fraction unbound at 18 h, 10 µM [13]: 0.033
logD [1]: 3.6
SMILES: CC(C)(C)OC(=O)NC[C@H]1CC[C@H](CNC(=O)c2cc(N3CCC(CCN4CC(O)C4)CC3)nc3ccccc23)CC1
Activity [7]: 50%

IC50 [10]: 8000 nM
IC50 [14]: 1400 nM
logD [1]: 2.6
SMILES: CCOC(=O)NC[C@H]1CC[C@H](CNC(=O)c2cc(N3CCC(CCN(C)C)CC3)nc3ccccc23)CC1

logD [1]: 5
SMILES: Cc1noc(C)c1-c1cc(C(=O)NC[C@H]2CC[C@H](CNC(=O)OC(C)(C)C)CC2)c2ccccc2n1

SMILES: O=C(c1c2ccccc2cc2ccccc12)N1CCC(N2CCC[C@@H](C(=O)N3CCOCC3)C2)CC1
Activity [7]: 50%

solubility at 16 h [2]: 73 µM (≈ 40.4 µg/mL)
inhibition at 13 µM [15]: < 50%
inhibition at 13 µM [16]: < 50%
IC50 [10]: 5300 nM
inhibition at 13 µM [17]: < 50%
IC50 [14]: 730 nM
microsomal CLint at 1 µM [12]: < 12 µL/min/mg
inhibition at 13 µM [18]: < 50%
inhibition at 13 µM [19]: < 50%
logD [1]: 3.4
SMILES: CN(C)CCN1CCN(c2cc(C(=O)NC[C@H]3CC[C@H](CNC(=O)OC(C)(C)C)CC3)c3ccccc3n2)CC1

IC50 [14]: 780 nM
logD [1]: 4.7
SMILES: CC(C)(C)OC(=O)NC[C@H]1CC[C@H](CNC(=O)c2cc(-c3ccccc3)nc3[nH]ccc23)CC1

bioavailability [20]: 115%
half-life [21]: 2.9 h
clearance [22]: 52 mL/min/kg
IC50 [10]: 1000 nM
Vd [23]: 9.6 L/kg
IC50 [14]: 130 nM
logD [1]: 4
SMILES: CN(C)CCC1CCN(c2cc(C(=O)NC[C@H]3CC[C@H](CNC(=O)OCC(C)(C)C)CC3)c3ccccc3n2)CC1

Papp A→B [24]: 0.5 ×10⁻⁶ cm/s
IC50 [10]: 780 nM
IC50 [14]: 89 nM
logD [1]: 3.2
SMILES: CC(C)(C)OC(=O)NC[C@H]1CC[C@H](CNC(=O)c2cc(N3CCC(CCN)CC3)nc3ccccc23)CC1

IC50 [10]: 13000 nM
logD [1]: 2.9
SMILES: CC(C)(C)OC(=O)NC[C@H]1CC[C@H](CNC(=O)c2cc(N3CCNCC3)nc3ccccc23)CC1

IC50 [14]: 2500 nM
SMILES: CC(C)(C)OC(=O)NC[C@H]1CC[C@H](CNS(=O)(=O)c2ccc3ccccc3c2)CC1

solubility at 16 h [2]: < 1 µM
clearance [5]: 60 mL/min/kg
Ratio [25]: 12000
IC50 [14]: 210 nM
fraction unbound at 18 h, 10 µM [26]: 0.005
microsomal CLint at 1 µM [12]: 124 µL/min/mg
fraction unbound at 18 h, 10 µM [13]: 0.001
logD [1]: 5.9
SMILES: CC(C)(C)OC(=O)NC[C@H]1CC[C@H](CNC(=O)c2cc(-c3ccccc3)nc3ccccc23)CC1

IC50 [14]: 3600 nM
SMILES: O=C(c1cc(-c2ccccc2)nc2ccccc12)N1CCN(Cc2ccc3c(c2)OCO3)CC1

IC50 [10]: 2900 nM
IC50 [14]: 750 nM
logD [1]: 2.5
SMILES: CC(C)(C)OC(=O)NC[C@H]1CC[C@H](CNC(=O)c2cc(-c3ccc(C(=O)O)cc3)nc3ccccc23)CC1

logD [1]: 4.9
SMILES: CC(C)(C)OC(=O)NC[C@H]1CC[C@H](CNC(=O)c2cc(Cl)nc3ccccc23)CC1
